Assay results taken from ChEMBL document CHEMBL5344432, “Identification of a Dual Autophagy and REV-ERB Inhibitor with in Vivo Anticancer Efficacy” (J Med Chem, 2024).
Converted amounts (≈) assume the structure as drawn.

Columns and labels:
[1] = Metabolic stability in human liver microsomes assessed as percent compound remaining preincubated for 15 mins followed by UDPGA addition and measured after 2 hrs by LC-MS/MS analysis
[2] = Metabolic stability in human liver microsomes assessed as half life preincubated for 15 mins followed by NADPH addition and measured after 1 to 2 hrs by LC-MS/MS analysis; format: ADME, Microsome; conditions: liver microsomes, time 75-135 min
Method in brief: (§1)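 Microsomal stability assessed in mouse, human, rat or dog liver microsomes with NADPH cofactor. Half-life and percent parent remaining at 60 and 120 min reported. Mean of at least two independent experiments, each in two technical replicates.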

[3] = Metabolic stability in mouse liver microsomes assessed as half life preincubated for 15 mins followed by NADPH addition and measured after 1 to 2 hrs by LC-MS/MS analysis; format: ADME, Microsome; conditions: time 75-135 min; for half-life: liver microsomes; for t1/2: microsomes
Method in brief: as §1

BT-474 = test: Cytotoxicity against human BT-474 cells; format: functional
Method in brief: (§2)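 BT-474 breast cancer cells and nontumorigenic HMECs treated 48 h with concentrations up to 30 μM. CC50 derived from concentration–response viability plots. Values >30 μM assigned when viability fell by less than 50% of vehicle at 30 μM. Mean ± SEM, n ≥ 3.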

[4] = Metabolic stability in mouse liver microsomes assessed as half life preincubated for 15 mins followed by UDPGA addition and measured after 2 hrs by LC-MS/MS analysis; format: ADME, Microsome; conditions: time 135 min
Method in brief: (§3)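 Mouse and human liver microsomes incubated with UDPGA cofactor. Half-life and percent parent remaining at 120 min reported. Mean of at least two independent experiments, each in two technical replicates.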

[5] = Metabolic stability in mouse liver microsomes assessed as half-life preincubated for 15 mins followed by UDPGA addition and measured after 2 hrs by LC-MS/MS analysis
[6] = (§4) Cytotoxicity against HMECs; format: toxicity, cell-based, HMEC; conditions: human, HMEC cells
Method in brief: as §2

[7] = Aqueous kinetic solubility of the compound in PBS at pH 7.4 at 250 uM incubated for 24 hrs by UPLC/MS analysis; format: physicochemical; conditions: read-out: Kinetic_solubility
Method in brief: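 Kinetic solubility measured in phosphate-buffered saline, pH 7.4. Mean of at least two independent experiments, each run in two technical replicates.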

[8] = Metabolic stability in mouse liver microsomes assessed as parent compound remaining preincubated for 15 mins followed by NADPH addition and measured after 1 hr by LC-MS/MS analysis; format: ADME, Microsome; conditions: time 75 min, read-out: Stability
Method in brief: as §1

[9] = Metabolic stability in human liver microsomes assessed as parent compound remaining preincubated for 15 mins followed by NADPH addition and measured after 2 hrs by LC-MS/MS analysis; format: ADME, Microsome; conditions: time 135 min, read-out: Stability
Method in brief: as §1

[10] = Metabolic stability in human liver microsomes assessed as parent compound remaining preincubated for 15 mins followed by UDPGA addition and measured after 2 hrs by LC-MS/MS analysis; format: ADME, Microsome; conditions: time 135 min, read-out: Stability
Method in brief: as §3

[11] = Metabolic stability in human liver microsomes assessed as parent compound remaining preincubated for 15 mins followed by NADPH addition and measured after 1 hr by LC-MS/MS analysis; format: ADME, Microsome; conditions: time 75 min, read-out: Stability
Method in brief: as §1

[12] = Metabolic stability in mouse liver microsomes assessed as parent compound remaining preincubated for 15 mins followed by NADPH addition and measured after 2 hrs by LC-MS/MS analysis; format: ADME, Microsome; conditions: time 135 min, read-out: Stability
Method in brief: as §1

HMEC = test: as §4; format: toxicity, cell-based; conditions: human, hmec
Method in brief: as §2

[13] = Metabolic stability in rat liver microsomes assessed as parent compound remaining preincubated for 15 mins followed by NADPH addition and measured after 1 to 2 hrs by LC-MS/MS analysis; format: ADME, Microsome; conditions: time 75-135 min
Method in brief: as §1

[14] = Metabolic stability in rat liver microsomes assessed as half life preincubated for 15 mins followed by NADPH addition and measured after 1 to 2 hrs by LC-MS/MS analysis; format: ADME, Microsome; conditions: liver microsomes, time 75-135 min
Method in brief: as §1

[15] = Metabolic stability in dog liver microsomes assessed as half life preincubated for 15 mins followed by NADPH addition and measured after 1 to 2 hrs by LC-MS/MS analysis; format: ADME, Canis lupus familiaris, Microsome; conditions: microsomes, time 75-135 min
Method in brief: as §1

Row | SMILES | percent compound remaining at 2 h [1] | half-life [2] | half-life [3] | CC50 (BT-474) | half-life [4] | t1/2 at 2 h [5] | CC50 [6] | solubility kinetic at 24 h, 250 µM [7] | remaining at 1 h [8] | remaining at 2 h [9] | remaining at 2 h [10] | remaining at 1 h [11] | remaining at 2 h [12] | t1/2 [3] | CC50 (HMEC) | Stability [13] | half-life [14] | t1/2 [15]
1 | Fc1ccc(C2(NCc3cccc(CC4CCNCC4)c3)CCCC2)cc1 | 95% | > 2 h | > 2 h | 2.74 µM | > 2 h | > 2 h | > 30 µM | 248 µM (≈ 90.9 µg/mL) | 85% | 62% | 95% | 80% | 71% |  |  |  |  | 
2 | COc1cc(C2(NCc3cccc(CC4CCN(C)CC4)c3)CCCC2)ccc1F |  | > 2 h |  | 3.65 µM | > 2 h | > 2 h | > 30 µM | 219 µM (≈ 89.9 µg/mL) | 62% | 55% | > 95% | 80% | 40% | 1.52 h |  |  |  | 
3 | CN1CCC(Cc2cccc(CNC3(c4ccc(F)cc4O)CCCC3)c2)CC1 |  |  |  | > 30 µM | > 2 h | > 2 h | > 30 µM | 27 µM (≈ 10.7 µg/mL) | 34% |  | > 95% |  | 13% | 0.7 h |  |  |  | 
4 | CN1CCC(Cc2cccc(CNC3(c4ccc(F)c(F)c4)CCCC3)c2)CC1 |  | > 2 h |  | 5.1 µM | > 2 h | > 2 h | > 30 µM | 245 µM (≈ 97.6 µg/mL) | 56% | 53% | > 95% | 75% | 31% | 1.17 h |  |  |  | 
5 | CN1CCC(Cc2cc(CNC3(c4ccc(F)cc4)CCCC3)ccc2O)CC1 | 95% | > 2 h |  | 5.1 µM | > 2 h | > 2 h | > 30 µM | > 250 µM | 61% | 63% | 95% | 83% | 43% | 1.45 h |  |  |  | 
6 | CN1CCC(Cc2cc(CNC3(c4ccc(F)c(F)c4)CCCC3)ccc2F)CC1 |  | > 2 h |  | 3.52 µM |  |  | > 30 µM | 231 µM (≈ 96.2 µg/mL) | 48% | 56% |  | 77% | 21% | 0.967 h |  |  |  | 
7 | CN1CCC(Cc2cccc(CNC3(c4ccc(F)c(Cl)c4)CCCC3)c2)CC1 |  |  | > 1 h | 3.61 µM |  |  |  | 249 µM (≈ 103 µg/mL) | 53% |  |  |  |  |  | 21.9 µM |  |  | 
8 | CN1CC2(CC(Cc3cccc(CNC4(c5ccc(F)cc5)CCCC4)c3)C2)C1 |  | > 2 h |  | 4.83 µM | > 2 h | > 2 h | > 30 µM | 232 µM (≈ 91.1 µg/mL) | 70% | 66% | 95% | 82% | 49% | 1.92 h |  | 64% | > 1 h | 0.883 h
9 | CN1CCC(Cc2cccc(CNC3(c4ccc(F)cc4)CCCC3)c2)C(F)(F)C1 (racemic) |  |  | < 0.0833 h | 21.9 µM |  |  | > 30 µM | 41 µM (≈ 17.1 µg/mL) |  |  |  |  |  |  |  |  |  | 
10 | CN1CCC(Cc2cccc(CNC3(c4ccc(F)c(O)c4)CCCC3)c2)CC1 | 95% | > 2 h | > 2 h | 11.7 µM | > 2 h | > 2 h | > 30 µM | > 250 µM | 80% | 71% | > 95% | 84% | 63% |  |  |  |  | 
11 | CN1CCC(Cc2cccc(CNC3(c4ccc(F)cc4)CCCC3)c2)CC1(C)C (racemic) |  |  | > 1 h | 6.46 µM |  |  | > 30 µM | 239 µM (≈ 97.7 µg/mL) | 58% |  |  |  |  |  |  |  |  | 
